Results on one compound are retold here after ChEMBL document CHEMBL1765057, “Pyrazolo[4,3-d]pyrimidine bioisostere of roscovitine: evaluation of a novel selective inhibitor of cyclin-dependent kinases with antiproliferative activity” (J Med Chem, 2011).

Calls of active or inactive are those of the source. The rule behind the calls is not given here.

Assay [1] deals with RPMI-8226. Nature of the assay: Cell cycle arrest in human RPMI8226 cells assessed as accumulation at sub-G1 phase after 24 hrs using propidium iodide and BrdU staining by flow cytometry. The class given is functional, cell-based. Put shortly: (§1)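 Asynchronously growing RPMI-8226 multiple myeloma cells were exposed for 24 h. Cells were double-stained with propidium iodide and BrdU and analysed by flow cytometry for G1, S, G2/M and BrdU-positive fractions. The subG1 population was taken as indicative of apoptosis.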
A general note: Dividing cells build labelled thymidine or BrdU into new DNA.

Assay [2] concerns MCF7. Nature of the assay: Cell cycle arrest in human MCF7 cells assessed as accumulation at sub-G1 phase after 24 hrs using propidium iodide and BrdU staining by flow cytometry. In kind it is functional, cell-based. In a few lines:
(§2)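 Subconfluent MCF-7 cells were treated for 24 h at a range of concentrations. They were pulse-labelled with 10 μM BrdU for 30 min at 37 °C, then trypsinized and fixed in ice-cold 70% ethanol. DNA was denatured in 2 M HCl and neutralized with borate. Cells were stained with fluorescein anti-BrdU and with propidium iodide plus RNase A, then analysed by flow cytometry at 488 nm.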

Assay [3] concerns RPMI-8226. Nature of the assay: Induction of apoptosis in human RPMI8226 cells assessed as cleaved fragmentation of caspase3 after 24 hrs by immunoblot analysis. In kind it is functional, cell-based. In a few lines:
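RPMI-8226 cells were treated continuously for 24 h, and total lysates were made in Laemmli buffer, run on SDS-PAGE and blotted to nitrocellulose. Loading was checked with Ponceau-S. Membranes were blocked in milk or BSA, probed overnight at 4 °C with antibodies to PARP, caspase-3 and Mcl-1, then peroxidase secondary (1:2000), with ECL detection.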
(In general: A western blot detects proteins with antibodies after separation by electrophoresis.)

For assay [4], the target named is Glycogen synthase kinase-3 beta (Homo sapiens) (UniProt P49841). Nature of the assay: Inhibition of human recombinant GSK3B at 10 uM.
Sequence of Glycogen synthase kinase-3 beta (Homo sapiens) (P49841 whole entry, looked up): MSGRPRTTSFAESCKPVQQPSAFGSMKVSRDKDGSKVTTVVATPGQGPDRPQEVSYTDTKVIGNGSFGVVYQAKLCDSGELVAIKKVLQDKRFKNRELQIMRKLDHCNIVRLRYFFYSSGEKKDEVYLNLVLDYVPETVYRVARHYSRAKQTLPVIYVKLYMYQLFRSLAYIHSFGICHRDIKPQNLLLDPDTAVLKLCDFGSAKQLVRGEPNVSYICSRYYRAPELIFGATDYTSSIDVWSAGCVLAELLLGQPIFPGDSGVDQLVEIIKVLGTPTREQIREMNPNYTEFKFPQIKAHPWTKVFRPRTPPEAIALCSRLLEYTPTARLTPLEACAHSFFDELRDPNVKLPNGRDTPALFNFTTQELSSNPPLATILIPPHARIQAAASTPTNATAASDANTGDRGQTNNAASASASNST
The target in assay [5] is T1, Retinoblastoma-associated protein (Homo sapiens) (UniProt P06400).
T1 sequence (whole entry): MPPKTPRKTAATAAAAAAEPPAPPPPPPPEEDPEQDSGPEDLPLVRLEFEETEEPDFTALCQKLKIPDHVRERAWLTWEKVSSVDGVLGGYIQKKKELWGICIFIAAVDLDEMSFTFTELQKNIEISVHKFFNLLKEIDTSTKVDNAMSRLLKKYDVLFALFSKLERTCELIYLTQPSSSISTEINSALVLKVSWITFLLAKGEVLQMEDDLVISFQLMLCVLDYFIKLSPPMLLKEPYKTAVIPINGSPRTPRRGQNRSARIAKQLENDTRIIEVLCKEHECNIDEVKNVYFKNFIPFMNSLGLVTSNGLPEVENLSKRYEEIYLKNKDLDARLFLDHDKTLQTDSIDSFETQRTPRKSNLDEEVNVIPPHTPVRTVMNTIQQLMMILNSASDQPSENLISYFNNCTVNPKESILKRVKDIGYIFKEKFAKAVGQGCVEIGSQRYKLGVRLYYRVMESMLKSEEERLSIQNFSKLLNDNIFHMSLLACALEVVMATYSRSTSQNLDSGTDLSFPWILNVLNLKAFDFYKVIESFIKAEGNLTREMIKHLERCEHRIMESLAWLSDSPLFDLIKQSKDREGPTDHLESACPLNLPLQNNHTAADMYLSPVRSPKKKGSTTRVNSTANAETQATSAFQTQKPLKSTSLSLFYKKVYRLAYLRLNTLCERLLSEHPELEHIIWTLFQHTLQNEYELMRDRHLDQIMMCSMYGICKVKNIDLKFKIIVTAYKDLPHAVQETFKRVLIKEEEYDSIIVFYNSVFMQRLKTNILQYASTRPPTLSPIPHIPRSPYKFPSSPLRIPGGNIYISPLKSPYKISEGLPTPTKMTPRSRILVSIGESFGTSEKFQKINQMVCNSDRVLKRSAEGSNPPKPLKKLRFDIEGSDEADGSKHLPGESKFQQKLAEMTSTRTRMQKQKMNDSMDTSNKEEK
Nature of the assay: Inhibition of retinoblastoma protein in human MCF7 cells assessed as reduction of cyclin D1 level at 2.5 to 40 uM after 24 hrs by immunoblotting. The class given is cell-based. In a few lines:
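Asynchronous, exponentially growing MCF-7 cells were exposed 24 h to a range of concentrations. Total lysates were made in Laemmli buffer, run on SDS-PAGE and blotted to nitrocellulose. Membranes were probed overnight at 4 °C with specific or phosphospecific antibodies (pRb S249/T252, S780, S795, S807/811), with tubulin as loading control and ECL detection.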

In assay [6] the test system is MCF7. The assay can be described thus: Cytotoxicity against human MCF7 cells after 72 hrs by fluoroskan ascent microplate reader analysis. The class given is functional, cell-based. The note with it: MCF7, 72 h. Put shortly:
(§3)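 Cells were grown in DMEM with 10% FCS and 4 mM glutamine at 37 °C under CO2, then plated at densities suited to each line. Compounds were added as 3-fold dilutions in triplicate for 72 h.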

The subject of another assay is G-361. Nature of the assay: Cytotoxicity against human G361 cells after 72 hrs by fluoroskan ascent microplate reader analysis. The class given is functional, cell-based. The note with it: G-361, 72 h. Put shortly: as §3
Assay [7] relates to RPMI-8226. Nature of the assay: Induction of apoptosis in human RPMI8226 cells assessed as induction of caspase7 activation at 20 uM after 24 hrs by immunoblot analysis. The note with it: in the assay text read “by fluorogenic assay” for “by immunoblot analysis”. In kind it is functional, cell-based. Put shortly: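 RPMI-8226 cells were treated continuously for 24 h and lysed in CHAPS extraction buffer (pH 7.4) on ice, then clarified, with protein equalized by Bradford. Lysates were incubated 1 h with 100 μM Ac-DEVD-AMC in PIPES/DTT buffer (pH 7.3), with 100 μM Ac-DEVD-CHO added for negative controls. Fluorescence was read at 355/460 nm.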

A further assay deals with BT-474. Nature of the assay: Cytotoxicity against human BT474 cells after 72 hrs by fluoroskan ascent microplate reader analysis. In kind it is functional, cell-based. Conditions: BT-474, 72 h. Put shortly:
as §3

Assay [8] deals with RPMI-8226. Nature of the assay: Cell cycle arrest in human RPMI8226 cells assessed as accumulation at G2/M phase after 24 hrs using propidium iodide and BrdU staining by flow cytometry. In kind it is functional, cell-based. In a few lines: as §1
The subject of assay [9] is MCF7. The assay can be described thus: Cell cycle arrest in human MCF7 cells assessed as accumulation at G2/M phase after 24 hrs using propidium iodide and BrdU staining by flow cytometry. The class given is functional, cell-based. In a few lines:
as §2

The subject of assay [10] is RPMI-8226. Nature of the assay: Cytotoxicity against human RPMI8226 cells after 72 hrs by fluoroskan ascent microplate reader analysis. The class given is functional, cell-based. The note with it: RPMI-8226, 72 h. Put shortly:
as §3

The target in assay [11] is Cyclin-dependent kinase 5/CDK5 activator 1 (Homo sapiens) (UniProt Q00535+Q15078). The note with it: at 10 µM.
Sequence of Cyclin-dependent kinase 5/CDK5 activator 1 (Homo sapiens) (Q00535 whole entry): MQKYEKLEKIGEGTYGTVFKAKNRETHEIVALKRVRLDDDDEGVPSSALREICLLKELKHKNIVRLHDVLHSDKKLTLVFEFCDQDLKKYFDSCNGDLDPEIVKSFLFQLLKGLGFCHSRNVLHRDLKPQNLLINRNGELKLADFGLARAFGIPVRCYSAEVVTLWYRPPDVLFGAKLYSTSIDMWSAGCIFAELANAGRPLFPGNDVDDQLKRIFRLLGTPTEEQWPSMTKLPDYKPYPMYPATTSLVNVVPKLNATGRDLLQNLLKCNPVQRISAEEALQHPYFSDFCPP
Sequence of Cyclin-dependent kinase 5/CDK5 activator 1 (Homo sapiens) (Q15078 99-307 partner limits assumed): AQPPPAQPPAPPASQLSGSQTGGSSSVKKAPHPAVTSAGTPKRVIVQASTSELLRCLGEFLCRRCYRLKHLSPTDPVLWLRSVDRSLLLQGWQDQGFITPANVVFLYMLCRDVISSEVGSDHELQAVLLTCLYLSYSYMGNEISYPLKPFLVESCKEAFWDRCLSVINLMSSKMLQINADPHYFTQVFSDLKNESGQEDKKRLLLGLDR
Assay [12] has as its target Cellular tumor antigen p53 (Homo sapiens) (UniProt P04637). The assay can be described thus: Induction of p53-dependent transcriptional activity in human ARN8 cells assessed as beta-galactosidase activity at 10 to 20 uM after 24 hrs by immunofluorescence assay. The class given is cell-based. In a few lines: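 ARN8 melanoma cells stably carrying the p53-responsive pRGCΔfoslacZ reporter were exposed to inhibitors for 24 h, permeabilized with 0.3% Triton X-100 for 15 min, and given MUG substrate (final 80 μM). Fluorescence was read at 355/460 nm after 1 h. Data are mean ± SD of three independent experiments.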

The test system of a further assay is A-431. Nature of the assay: Cytotoxicity against human A431 cells after 72 hrs by fluoroskan ascent microplate reader analysis. The class given is functional, cell-based. The note with it: A-431, 72 h. Put shortly:
as §3

Sequence of Cellular tumor antigen p53 (Homo sapiens) (P04637 whole entry, looked up): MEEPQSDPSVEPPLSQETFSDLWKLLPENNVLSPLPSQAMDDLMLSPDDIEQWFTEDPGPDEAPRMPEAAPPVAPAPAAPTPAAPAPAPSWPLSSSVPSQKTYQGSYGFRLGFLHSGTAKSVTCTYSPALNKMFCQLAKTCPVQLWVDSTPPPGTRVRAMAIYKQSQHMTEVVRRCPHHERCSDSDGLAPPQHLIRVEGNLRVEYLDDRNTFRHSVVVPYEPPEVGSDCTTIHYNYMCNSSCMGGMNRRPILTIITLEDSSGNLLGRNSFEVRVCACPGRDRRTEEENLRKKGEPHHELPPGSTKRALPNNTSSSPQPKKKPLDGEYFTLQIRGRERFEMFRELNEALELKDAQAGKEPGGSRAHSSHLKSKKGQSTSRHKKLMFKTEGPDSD

The inhibition is the relative decrease from the control value, in per cent. By IC50 is commonly meant the concentration that gives 50% inhibition. Low values mean higher potency, high ones lower potency. For `CC[C@H](CO)Nc1nc(NCc2ccccc2)c2[nH]nc(C(C)C)c2n1`, the outcome in the assay with RPMI-8226 [1], in the assay on MCF7 [2], with RPMI-8226 [3], with RPMI-8226 [7], with RPMI-8226 [8] and in the assay with MCF7 [9] was Active. Moreover, the result in assay [12] was Active. The inhibition in assay [4] amounted to 54%; in [11], 95%. In assay [5], the inhibition result was “Active”. The IC50 with MCF7 [6] amounted to 7.5 µM; in the assay with G-361, 4.8 µM; in the assay with BT-474, 8.5 µM; in the assay with RPMI-8226 [10] it was 3.6 µM; in the assay on A-431, 7.7 µM.
